Measurements: ChEMBL document CHEMBL1124143, “Nonisomerizable analogues of (Z)- and (E)-4-hydroxytamoxifen. Synthesis and endocrinological properties of substituted diphenylbenzocycloheptenes” (1988)
Each block holds one compound with its values, some of them ahead of it.

Columns and labels:
[1] = biological target: T1, Estrogen receptor (Rattus norvegicus) (UniProt P06211+Q62986); assay: In vivo anti-uterotrophic effect in 0.2 ug estradiol benzoate stimulated immature rats at 12.5 ug; format: functional, organism-based
In short: (§1)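 Immature female Sprague-Dawley rats got daily subcutaneous injections of compound in 0.1 mL peanut oil for 3 days and were killed on day 4. Read-out was uterine weight (mg).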

[2] = biological target: T1, Estrogen receptor (Rattus norvegicus); assay: In vivo anti-uterotrophic effect in 0.2 ug estradiol benzoate stimulated immature rats at 25 ug; format: functional, organism-based; in short: as §1
[3] = biological target: T1, Estrogen receptor (Rattus norvegicus); assay: In vivo anti-uterotrophic effect in 0.2 ug estradiol benzoate stimulated immature rats at 50 ug; format: functional, organism-based; in short: as §1
[4] = system: MCF7; assay: Inhibition of MCF-7 human mammary tumor cell proliferation at 1*10e-8M; format: functional
In short: (§2)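 MCF-7 cells were plated at 5000 cells/mL. […] Cell number was read as colour intensity at 540 nm. Values are means of optical density from four separate cultures, […]. Statistics were one-way ANOVA with Newman-Keuls test.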

[5] = system: MCF7; assay: Inhibition of 1*10e-7 M estradiol induced proliferation of MCF-7 human mammary tumor cells at 1*10e-6 M; format: functional; in short: as §2
[6] = system: MCF7; assay: Inhibition of 1*10e-7 M estradiol induced proliferation of MCF-7 human mammary tumor cells at 1*10e-7 M; format: functional; in short: as §2
[7] = system: MCF7; assay: Inhibition of 1*10e-7 M estradiol induced proliferation of MCF-7 human mammary tumor cells at 1*10e-8M; format: functional; in short: as §2
[8] = system: MCF7; assay: (§3) Inhibition of 1*10e-8M estradiol induced proliferation of MCF-7 human mammary tumor cells; format: functional; in short: as §2
[9] = system: MCF7; assay: Inhibition of MCF-7 human mammary tumor cell proliferation at 1*10e-7 M; format: functional; in short: as §2
[10] = system: MCF7; assay: Inhibition of MCF-7 human mammary tumor cell proliferation; format: functional; in short: as §2
[11] = system: MCF7; assay: Inhibition of MCF-7 human mammary tumor cell proliferation at 1*10e-6 M; format: functional; in short: as §2
[12] = biological target: Estrogen receptor (Homo sapiens) (UniProt Q92731+P03372); assay: Inhibition of [3H]estradiol binding to Estrogen receptor of MCF-7 cell lysate […]; format: cell-based
[13] = system: MCF7; assay: Inhibition of MCF-7 human mammary tumor cell proliferation 1*10e-7 M; format: functional; in short: as §2
[14] = system: MCF7; assay: Inhibition of 1*10e-8M estradiol induced proliferation of MCF-7 human mammary tumor cells at 1*10e-7 M; format: functional; in short: as §2
[15] = system: MCF7; assay: as §3; format: functional; in short: as §2; remark: listed apart in the source
[16] = biological target: T1, Estrogen receptor (Rattus norvegicus); assay: In vivo anti-uterotrophic effect in 0.2 ug estradiol benzoate stimulated immature rats at 10 ug; format: functional, organism-based; in short: as §1
[17] = biological target: T1, Estrogen receptor (Rattus norvegicus); assay: In vivo anti-uterotrophic effect in 0.2 ug estradiol benzoate stimulated immature rats at 20 ug; format: functional, organism-based; in short: as §1
[18] = biological target: T1, Estrogen receptor (Rattus norvegicus); assay: In vivo anti-uterotrophic effect in 0.2 ug estradiol benzoate stimulated immature rats at 5 ug; format: functional, organism-based; in short: as §1
[19] = biological target: T1, Estrogen receptor (Rattus norvegicus); assay: In vivo uterotrophic effect in estradiol stimulated immature rats; format: functional, organism-based; in short: as §1

Uterine weight [1]: 92 | Uterine weight [2]: 75 | Uterine weight [3]: 77
SMILES: CN(C)CCOc1ccc(C2=C(c3ccccc3)CCCc3ccccc32)cc1

SMILES: CN(C)CCOc1ccc2c(c1)CCCC(c1ccccc1)=C2c1ccc(O)cc1
Optical density [4]: 0.44 | Optical density [5]: 0.363 | Optical density [6]: 0.566 | Optical density [7]: 0.659 | Optical density [8]: 0.707 | Optical density [9]: 0.328 | Optical density [10]: 0.337 | Optical density [11]: 0.162

relative binding affinity (RBA) [12]: 1.5 | Uterine weight [16]: 72 | Uterine weight [17]: 71 | Uterine weight [18]: 75
SMILES: CN(C)CCOc1ccc(C2=C(c3ccccc3)CCCc3cc(O)ccc32)cc1
Optical density [4]: 0.126 | Optical density [13]: 0.066 | Optical density [5]: 0.068 | Optical density [8]: 0.727 | Optical density [14]: 0.147 | Optical density [15]: 0.52 | Optical density [10]: 0.417 | Optical density [11]: 0.083

Uterine weight [19]: 108
SMILES: C[C@]12CC[C@@H]3c4ccc(OC(=O)c5ccccc5)cc4CC[C@H]3[C@@H]1CC[C@@H]2O
